Results as given in ChEMBL document CHEMBL5338774, “Quinazoline-2-Carboxamides as Selective PET Radiotracers for Matrix Metalloproteinase-13 Imaging in Atherosclerosis” (J Med Chem, 2023).

Assays:
[1] = biological target: Collagenase 3 (Homo sapiens, UniProt P45452); assay: Inhibition of human recombinant MMP-13 using Mca-Lys-Pro-Leu-GlyLeu-Dpa-Ala-Arg-NH2 as substrate preincubated for 30 mins followed by substrate addition by fluorescence based analysis
[2] = biological target: Matrix metalloproteinase-9 (Homo sapiens, UniProt P14780); assay: Inhibition of human recombinant MMP-9 incubated for 30 mins by fluorescence based analysis
[3] = biological target: Stromelysin-2 (Homo sapiens, UniProt P09238); assay: Inhibition of human recombinant MMP-10 using […]-Pro-Lys-Pro-Val-Glu-Nval-Trp-Arg-Lys(Dnp)-NH2 as substrate preincubated for 30 mins followed by substrate addition by fluorescence based analysis
[4] = biological target: Neutrophil collagenase (Homo sapiens, UniProt P22894); assay: Inhibition of human recombinant MMP-8 incubated for 30 mins by fluorescence based analysis
[5] = biological target: T1, Interstitial collagenase (Homo sapiens, UniProt P03956); assay: Inhibition of human recombinant MMP-1 incubated for 30 mins by fluorescence based analysis
T1 sequence (P03956 whole entry): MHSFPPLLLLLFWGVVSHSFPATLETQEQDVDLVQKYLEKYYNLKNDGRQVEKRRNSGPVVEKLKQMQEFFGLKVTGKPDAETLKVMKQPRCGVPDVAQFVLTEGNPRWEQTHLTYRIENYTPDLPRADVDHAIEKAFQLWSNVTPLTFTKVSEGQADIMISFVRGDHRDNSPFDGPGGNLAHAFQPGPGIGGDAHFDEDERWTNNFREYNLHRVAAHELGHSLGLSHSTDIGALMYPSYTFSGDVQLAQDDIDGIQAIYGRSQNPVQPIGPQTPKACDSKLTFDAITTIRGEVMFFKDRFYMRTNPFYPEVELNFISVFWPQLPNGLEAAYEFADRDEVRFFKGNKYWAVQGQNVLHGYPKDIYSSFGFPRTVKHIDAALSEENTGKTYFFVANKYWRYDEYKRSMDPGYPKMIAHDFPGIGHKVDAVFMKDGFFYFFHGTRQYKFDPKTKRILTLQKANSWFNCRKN

[6] = biological target: 72 kDa type IV collagenase (Homo sapiens, UniProt P08253); assay: Inhibition of human recombinant MMP-2 incubated for 30 mins by fluorescence based analysis
[7] = Drug distribution in western atherogenic diet fed ApoE-/- mouse muscle tissue at […], iv administered as bolus injection measured for 30 mins by gamma counter analysis; assay type: ADME, organism-based; conditions: in vivo, 0.5 h
Method in brief: (§1)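 Diet-fed male ApoE-/- mice (39 ± 5 g, n = 4-6) under 2% isoflurane received radiotracer (~7.5 MBq, 100-200 µL) IV by tail-vein bolus over 30 s. After 30 min, blood was taken by cardiac puncture, then PBS/formalin perfusion and organ dissection. Uptake is decay-corrected %ID normalized to tissue mass (%ID/g).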

[8] = Drug distribution in western atherogenic diet fed ApoE-/- mouse kidney at […], iv administered as bolus injection measured for 30 mins by gamma counter analysis; assay type: ADME, organism-based; conditions: in vivo, 0.5 h; method in brief: as §1
[9] = Octanol/PBS distribution coefficient, logD of compound at pH 7.4 incubated for 10 mins under shaking condition by gamma counter analysis; assay type: physicochemical
Method in brief: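 Radiotracer partitioning between 1-octanol and 1× PBS at pH 7.4. Mean ± standard error of two independent experiments, each in quadruplicate.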

[10] = Drug distribution in western atherogenic diet fed ApoE-/- mouse blood assessed as compound remaining at […], iv administered as bolus injection measured for 30 mins by gamma counter analysis; assay type: ADME, organism-based; conditions: in vivo, 0.5 h; method in brief: as §1
[11] = Drug distribution in western atherogenic diet fed ApoE-/- mouse myocardium assessed as myocardial retention at […], iv administered as bolus injection measured for 60 mins by PET analysis; assay type: ADME, organism-based; conditions: in vivo, 1 h
Method in brief: (§2)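 A 10 min transmission scan preceded tail-vein IV bolus of radiotracer (~7.5 MBq, over 30 s) in diet-fed ApoE-/- mice. Dynamic whole-body PET ran for 60 min (4×15 s, 4×1 min, 11×5 min frames), corrected for attenuation and scatter, 3D-OSEM/MAP reconstruction. Volumetric organ ROIs gave %ID·cc⁻¹ time-activity curves; n = 2 per group.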

[12] = Drug distribution in western atherogenic diet fed ApoE-/- mouse myocardium assessed as compound remaining at […], iv administered as bolus injection measured for 30 mins by gamma counter analysis; assay type: ADME, organism-based; conditions: in vivo, 0.5 h; method in brief: as §1
[13] = Drug distribution in western atherogenic diet fed ApoE-/- mouse brain at […], iv administered as bolus injection measured for 30 mins by gamma counter analysis; assay type: ADME, organism-based; conditions: in vivo, 0.5 h; method in brief: as §1
[14] = Drug distribution in western atherogenic diet fed ApoE-/- mouse kidney at […], iv administered as bolus injection measured for 60 mins by PET analysis; assay type: ADME, organism-based; conditions: in vivo, 1 h; method in brief: as §2
[15] = Drug distribution in western atherogenic diet fed ApoE-/- mouse spleen at […], iv administered as bolus injection measured for 30 mins by gamma counter analysis; assay type: ADME, organism-based; conditions: in vivo, 0.5 h; method in brief: as §1
[16] = Stability in western atherogenic diet fed ApoE-/- mouse plasma assessed as intact compound level at ~75 MBq, iv administered as bolus injection and measured after 30 mins by gamma counter analysis; assay type: ADME, organism-based; conditions: read-out: Stability
Method in brief: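 Blood was drawn by cardiac puncture into K₂EDTA tubes 30 min after IV radiotracer in diet-fed ApoE-/- mice. Optional IV pretreatment 15 min before: unlabelled analogue 2.5 mg/kg or WAY170523 7.5 mg/kg. Pooled protein-free plasma was spiked with standard and run on radio-HPLC (C18, ammonium formate/ACN). Fractions were collected each minute and gamma-counted to give the parent fraction.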

[17] = Drug distribution in western atherogenic diet fed ApoE-/- mouse stomach at […], iv administered as bolus injection measured for 30 mins by gamma counter analysis; assay type: ADME, organism-based; conditions: in vivo, 0.5 h; method in brief: as §1
[18] = Drug distribution in western atherogenic diet fed ApoE-/- mouse aortic plaques at […], iv administered as bolus injection measured for 30 mins by Oil Red O staining based autoradiography; assay type: ADME, organism-based, Aorta; conditions: in vivo, 0.5 h
Method in brief: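 Male ApoE-/- mice were fed a western atherogenic diet from 8 weeks of age for 13-16 weeks. Radiotracer (~7.5 MBq) was given IV by tail-vein bolus over 30 s. Blocking: unlabelled tracer analogue (2.5 mg/kg; DMA/propylene glycol/PEG400/water) or WAY170523 (7.5 mg/kg; DMSO/PEG400/water), both IV 15 min before. At 30 min, perfused aortae were exposed to a phosphor screen for 10 half-lives (%ID·mm⁻²), with ORO staining.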

[19] = Drug distribution in western atherogenic diet fed ApoE-/- mouse lung at […], iv administered as bolus injection measured for 30 mins by gamma counter analysis; assay type: ADME, organism-based; conditions: in vivo, 0.5 h; method in brief: as §1
[20] = Drug distribution in western atherogenic diet fed ApoE-/- mouse pancreas at […], iv administered as bolus injection measured for 30 mins by gamma counter analysis; assay type: ADME, organism-based; conditions: in vivo, 0.5 h; method in brief: as §1
[21] = Stability of compound in 10% EtOH/saline assessed as compound degradation measured upto 75 mins by analytical radio-HPLC analysis; assay type: physicochemical; conditions: buffer, 1.25 h
Method in brief: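 Radiotracer formulated in 10% EtOH/0.9% saline was held at room temperature up to 75 min. Samples were analysed by analytical radio-HPLC (C18, 0.1 M ammonium formate/ACN gradient, 1 mL·min⁻¹).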

[22] = Drug distribution in western atherogenic diet fed ApoE-/- mouse fat tissue at […], iv administered as bolus injection measured for 30 mins by gamma counter analysis; assay type: ADME, organism-based, Adipose tissue; conditions: in vivo, 0.5 h; method in brief: as §1
[23] = Drug distribution in western atherogenic diet fed ApoE-/- mouse bone at […], iv administered as bolus injection measured for 30 mins by gamma counter analysis; assay type: ADME, organism-based, Bone element; conditions: in vivo, 0.5 h; method in brief: as §1
[24] = Drug distribution in western atherogenic diet fed ApoE-/- mouse intestine at […], iv administered as bolus injection measured for 30 mins by gamma counter analysis; assay type: ADME, organism-based; conditions: in vivo, 0.5 h; method in brief: as §1
[25] = Drug distribution in western atherogenic diet fed ApoE-/- mouse liver at […], iv administered as bolus injection measured for 60 mins by PET analysis; assay type: ADME, organism-based; conditions: in vivo, 1 h; method in brief: as §2
[26] = Tmax in western atherogenic diet fed ApoE-/- mouse blood at […], iv administered as bolus injection measured for 60 mins by PET analysis; assay type: ADME, organism-based; conditions: in vivo, 1 h; method in brief: as §2

Chain of Matrix metalloproteinase-9 (P14780 whole entry): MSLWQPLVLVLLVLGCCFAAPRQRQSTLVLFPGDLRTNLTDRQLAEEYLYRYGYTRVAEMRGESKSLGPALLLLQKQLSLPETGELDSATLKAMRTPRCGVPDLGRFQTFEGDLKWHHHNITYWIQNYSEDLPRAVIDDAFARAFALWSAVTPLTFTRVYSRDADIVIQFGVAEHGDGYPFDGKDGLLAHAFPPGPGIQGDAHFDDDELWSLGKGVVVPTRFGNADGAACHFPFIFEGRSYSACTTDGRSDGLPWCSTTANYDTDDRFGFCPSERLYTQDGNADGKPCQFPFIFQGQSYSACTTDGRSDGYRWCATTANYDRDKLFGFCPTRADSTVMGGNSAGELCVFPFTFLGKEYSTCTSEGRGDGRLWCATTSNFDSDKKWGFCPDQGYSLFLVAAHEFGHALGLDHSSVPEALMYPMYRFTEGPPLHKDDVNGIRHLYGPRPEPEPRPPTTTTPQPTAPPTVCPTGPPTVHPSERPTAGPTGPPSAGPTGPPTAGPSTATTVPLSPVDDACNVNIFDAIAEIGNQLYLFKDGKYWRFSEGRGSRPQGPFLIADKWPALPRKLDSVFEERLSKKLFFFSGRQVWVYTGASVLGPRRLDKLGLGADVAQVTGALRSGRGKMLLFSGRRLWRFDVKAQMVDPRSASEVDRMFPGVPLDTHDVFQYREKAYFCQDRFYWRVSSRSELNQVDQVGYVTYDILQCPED
Chain of Neutrophil collagenase (P22894 whole entry): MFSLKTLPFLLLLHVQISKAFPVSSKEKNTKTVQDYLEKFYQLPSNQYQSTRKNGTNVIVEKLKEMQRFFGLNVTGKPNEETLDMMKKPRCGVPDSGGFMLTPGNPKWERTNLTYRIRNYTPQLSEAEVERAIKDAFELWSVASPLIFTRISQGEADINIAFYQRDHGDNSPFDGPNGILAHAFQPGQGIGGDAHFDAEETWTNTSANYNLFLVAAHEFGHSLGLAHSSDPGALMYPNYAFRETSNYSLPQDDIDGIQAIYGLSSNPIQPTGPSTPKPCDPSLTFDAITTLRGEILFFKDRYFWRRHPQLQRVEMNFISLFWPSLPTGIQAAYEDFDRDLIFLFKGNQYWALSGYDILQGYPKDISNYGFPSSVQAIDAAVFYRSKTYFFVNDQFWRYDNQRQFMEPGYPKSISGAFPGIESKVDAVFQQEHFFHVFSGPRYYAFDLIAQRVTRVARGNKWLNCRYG
Chain of Stromelysin-2 (P09238 whole entry): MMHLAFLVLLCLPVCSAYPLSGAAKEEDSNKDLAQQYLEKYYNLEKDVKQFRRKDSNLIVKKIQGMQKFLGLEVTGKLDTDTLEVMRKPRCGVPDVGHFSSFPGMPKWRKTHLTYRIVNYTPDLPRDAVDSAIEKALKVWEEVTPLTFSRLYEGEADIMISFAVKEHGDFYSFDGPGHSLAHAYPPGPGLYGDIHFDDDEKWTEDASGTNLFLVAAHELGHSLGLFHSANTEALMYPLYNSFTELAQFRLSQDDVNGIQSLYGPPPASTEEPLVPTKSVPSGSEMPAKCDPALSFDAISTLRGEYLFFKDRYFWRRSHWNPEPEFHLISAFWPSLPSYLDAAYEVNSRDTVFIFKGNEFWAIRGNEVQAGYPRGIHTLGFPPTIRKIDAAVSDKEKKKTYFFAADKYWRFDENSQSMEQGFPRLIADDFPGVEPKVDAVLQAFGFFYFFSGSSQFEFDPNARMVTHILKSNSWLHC
Chain of 72 kDa type IV collagenase (P08253 whole entry): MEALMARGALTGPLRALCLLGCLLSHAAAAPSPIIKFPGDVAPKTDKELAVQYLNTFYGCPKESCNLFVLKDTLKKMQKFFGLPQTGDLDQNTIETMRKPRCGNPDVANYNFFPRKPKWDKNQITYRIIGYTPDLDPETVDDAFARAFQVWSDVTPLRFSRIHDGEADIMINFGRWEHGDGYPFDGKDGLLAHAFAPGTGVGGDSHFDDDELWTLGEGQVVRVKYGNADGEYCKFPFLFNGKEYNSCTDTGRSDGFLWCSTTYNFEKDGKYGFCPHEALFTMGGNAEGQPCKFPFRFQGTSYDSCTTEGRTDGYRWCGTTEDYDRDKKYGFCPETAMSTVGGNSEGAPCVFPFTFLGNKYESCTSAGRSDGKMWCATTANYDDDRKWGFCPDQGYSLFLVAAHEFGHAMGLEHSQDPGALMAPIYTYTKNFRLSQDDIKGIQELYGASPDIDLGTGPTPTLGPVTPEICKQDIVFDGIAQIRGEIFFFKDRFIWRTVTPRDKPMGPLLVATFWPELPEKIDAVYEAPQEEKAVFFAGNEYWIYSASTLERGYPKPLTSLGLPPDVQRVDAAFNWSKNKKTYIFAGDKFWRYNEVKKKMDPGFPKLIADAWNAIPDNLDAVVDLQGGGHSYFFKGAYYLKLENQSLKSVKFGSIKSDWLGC

SMILES	IC50 [1] [nM]	IC50 [2] [nM]	IC50 [3] [nM]	IC50 [4] [nM]	IC50 [5] [nM]	IC50 [6] [nM]	further results
COc1ccc(CNC(=O)c2nc3ccc(F)c(F)c3c(=O)[nH]2)cc1	313	–	–	–	–	–	–
O=C(O)c1ccc(CCOc2c(F)ccc3nc(C(=O)NCc4cccc(O)c4)[nH]c(=O)c23)cc1	1.3	> 10000	2800	2100	> 10000	> 10000	–
Cc1cc(CNC(=O)c2cc(C(=O)NCc3ccc(OCCF)cc3)ncn2)ccc1F	52	–	–	–	–	–	–
COc1ccc(CCOc2c(F)ccc3nc(C(=O)NCc4ccc(OC)cc4)[nH]c(=O)c23)cc1	113	–	–	–	–	–	–
Cc1cc(CNC(=O)c2nc3ccc(F)c(OCCc4ccc(O[11CH3])cc4)c3c(=O)[nH]2)ccc1F	–	–	–	–	–	–	Drug uptake [7]: ~ 2 % ID/g; Drug uptake [8]: < 7 % ID/g; logD at 10 min [9]: 3.76; Drug uptake [10]: 1.83 % ID/g; Drug uptake [11]: < 0.5 %ID/cc; Drug uptake [12]: ~ 1 % ID/g; Drug uptake [13]: ~ 2 % ID/g; Drug uptake [14]: 7.4 %ID/cc; Drug uptake [15]: ~ 2 % ID/g; remaining at 0.5 h [16]: 70%; Drug uptake [17]: ~ 2 % ID/g; Drug uptake [18]: 129.8 %ID.m^-2; Drug uptake [19]: ~ 2 % ID/g; Drug uptake [20]: 3.27 % ID/g; Stability [21]: Stable; Drug uptake [22]: ~ 2 % ID/g; Drug uptake [23]: ~ 2 % ID/g; Drug uptake [24]: < 7 % ID/g; Drug uptake [25]: 9.3 %ID/cc; Tmax [26]: 37.5 s
Cc1cc(CNC(=O)c2nc3ccc(F)c(F)c3c(=O)[nH]2)ccc1F	106	–	–	–	–	–	–
Cc1cc(CNC(=O)c2nc3ccc(F)c(OCCc4ccc(O)cc4)c3c(=O)[nH]2)ccc1F	12	> 10000	6900	2200	> 10000	> 10000	–
COc1cccc(CNC(=O)c2nc3ccc(F)c(OCCc4ccc(C(=O)O)cc4)c3c(=O)[nH]2)c1	1.3	> 10000	3200	2400	> 10000	> 10000	–
Cc1cc(CNC(=O)c2nc3ccc(F)c(OCCF)c3c(=O)[nH]2)ccc1F	16	> 10000	3100	1200	> 10000	> 10000	–
Cc1cc(CNC(=O)c2cc(C(=O)NCc3ccc(OCC[18F])cc3)ncn2)ccc1F	–	–	–	–	–	–	Drug uptake [11]: ~ 5 %ID/cc; Drug uptake [25]: ~ 12 %ID/cc
COc1cccc(CNC(=O)c2nc3ccc(F)c(F)c3c(=O)[nH]2)c1	118	–	–	–	–	–	–

Second part, led by results:

IC50 [1] [nM]	IC50 [2] [nM]	IC50 [3] [nM]	IC50 [4] [nM]	IC50 [5] [nM]	IC50 [6] [nM]	SMILES	further results
1.2	> 10000	2500	1700	> 10000	> 10000	Cc1cc(CNC(=O)c2nc3ccc(F)c(OCCc4ccc(C(=O)O)cc4)c3c(=O)[nH]2)ccc1F	–
48	> 10000	6800	1500	> 10000	> 10000	COc1ccc(CNC(=O)c2nc3ccc(F)c(OCCc4ccc(O)cc4)c3c(=O)[nH]2)cc1	–
149	–	–	–	–	–	O=C(NCc1cccc(O)c1)c1nc2ccc(F)c(F)c2c(=O)[nH]1	–
24	> 10000	9100	780	> 10000	> 10000	COc1ccc(CCOc2c(F)ccc3nc(C(=O)NCc4ccc(F)c(C)c4)[nH]c(=O)c23)cc1	–
127	–	–	–	–	–	COc1ccc(CNC(=O)c2nc3ccc(F)c(OCCF)c3c(=O)[nH]2)cc1	–
2.9	> 10000	2700	1400	> 10000	> 10000	COc1ccc(CNC(=O)c2nc3ccc(F)c(OCCc4ccc(C(=O)O)cc4)c3c(=O)[nH]2)cc1	–
